SMILES strings stand for the structures.

For assay [1], the system named is Fusarium verticillioides. Nature of the assay: Antifungal activity against Fusarium verticillioides assessed as growth inhibition by broth microdilution method.
In assay [2] the test system is Fusarium verticillioides. Nature of the assay: Antifungal activity against Fusarium verticillioides assessed as growth inhibition by broth microdilution method. Format: functional, organism-based. The method in brief: (§1)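 F. verticillioides strain M-7075, a maize isolate, was kept as a monosporic culture on V8 juice medium. Four-day-old spores were suspended at 10^5 spores/mL in glucose-mineral salts medium. Compound in filter-sterilized DMSO (final ≤2-4%) was tested at 0.10–1.70 mg/mL, in duplicate, alongside DMSO and untreated controls. Germination relative to control mycelial growth (100%) was scored visually by inverted microscope. MIC was the lowest concentration giving complete inhibition, and IC50 came from probit analysis.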

In assay [3] the test system is Fusarium verticillioides. The assay is described as follows: Antifungal activity against Fusarium verticillioides assessed as growth inhibition at 1 mg/mL by broth microdilution method. Format: functional. In a few lines: as §1
In assay [4] the test system is Fusarium incarnatum. The assay is described as follows: Antifungal activity against Fusarium incarnatum assessed as growth inhibition at 1 mg/mL by broth microdilution method. Format: functional. Conditions: read-out: GI.
Assay [5] deals with Fusarium incarnatum. Nature of the assay: Antifungal activity against Fusarium incarnatum assessed as growth inhibition by broth microdilution method. Format: functional, organism-based.
Assay [6] concerns Fusarium. The assay is described as follows: Antifungal activity against Fusarium fusiformis assessed as growth inhibition by broth microdilution method. Format: functional, organism-based.
Assay [7] relates to Fusarium. The assay is described as follows: Antifungal activity against Fusarium fusiformis assessed as growth inhibition at 1 mg/mL by broth microdilution method. Type of assay: functional.

For `COc1cc(/C=C/C=O)ccc1O` [CONIFERYL ALDEHYDE], the MIC in assay [1] came to 400 mg/L.
In the case of `COc1cc(C=O)ccc1O` [VANILLIN], the MIC in assay [1] turned out to be 600 mg/L.
Turning to `COc1cc2ccc(=O)oc2cc1O` [SCOPOLETIN], the IC50 in assay [2] is 730 mg/L; in assay [5], 470 mg/L; in assay [6], 820 mg/L. Besides, the MIC in assay [2] was 1500 mg/L. For the same compound, the inhibition at 1000 µg/mL was found to be 90% in assay [3] and 51.8% in assay [7]. Besides, the inhibition of growth at 1000 µg/mL in assay [4] was 66.2%.
Consider `COc1cc(C2OCC3C(c4ccc(O)c(OC)c4)OCC23)ccc1O` (racemic) [(+/-)-PINORESINOL], for which the MIC in assay [1] stood at 1000 mg/L.

Values taken from ChEMBL document CHEMBL3046103, “Antifungal synergistic effect of scopoletin, a hydroxycoumarin isolated from Melia azedarach L. fruits” (J Agric Food Chem, 2005).
